Laboratory results: publication PMC5598146 (Toxicology Reports, 2015)
“Also recorded” adds a separate entry of the source.

How the values were obtained:
[1] = Pharmacokinetics and oral bioavailability in rats; format: in vivo, Sprague-Dawley rats; settings: for half-life / bioavailability / clearance / Tmax: rat, plasma
[2] = Excretion in urine and feces of rats; format: in vivo, Sprague-Dawley rats; settings: 10 mg/kg oral
[3] = In vitro oxidative metabolism, rat liver microsomes; format: in vitro ADME
Method in brief: (§1)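 Pooled mixed-gender liver microsomes (human or Sprague-Dawley rat) were incubated with test compound plus NADPH for 60 min at 37 °C, then quenched with acetonitrile. Controls: time-zero and 60-min incubations without NADPH, plus testosterone incubations to confirm microsomal activity. Metabolites were sought by LC/MS full-scan analysis with UV detection at 214, 240 and 254 nm.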

Sprague-Dawley rats [4] = experiment: 28-Day dose-range finding toxicity study; format: in vivo, rat; settings: 28 days
[5] = system: human peripheral blood lymphocytes (HPBL); experiment: In vitro chromosome aberration test; format: cell-based; settings: 125-500 ug/mL, 3 h ±S9, 20 h -S9
Method in brief: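 Human peripheral blood lymphocytes were exposed to the sodium salt of the test compound (0–500 µg/mL) per OECD 473, with solvent and positive controls (mitomycin C −S9, cyclophosphamide +S9). Exposures: 3 h and 20 h without S9, and 3 h with S9 from phenobarbital/5,6-benzoflavone-induced male Sprague-Dawley rat liver. Structural and numerical aberrations were scored at 125, 250 and 500 µg/mL for each condition.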

Sprague-Dawley rats [6] = experiment: 90-Day subchronic toxicity study; format: in vivo, rat; settings: 90 days
Method in brief: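 Male and female Crl:CD(SD) rats, 20/sex/group, fed 0 (basal diet), 30, 60 or 100 mg/kg/day in the diet for 90 days. […] End-points: functional observation battery, motor activity, body weight gain, food consumption, hematology, clinical chemistry, urinalysis, organ weights, necropsy, and histopathology of at least 53 tissues (control and high dose only).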

[7] = Toxicokinetics in the 90-day dietary study; format: in vivo, Sprague-Dawley rats; settings: for AUC(0-t): Sprague-Dawley [Crl:CD(SD)], rat, in vivo, po, AUC(0-24)
[8] = In vitro oxidative metabolism, human liver microsomes; format: in vitro ADME
Method in brief: as §1

[9] = Dietary exposure estimate; settings: 100 mg/kg bw/day vs 2400 μg/day
[10] = system: bred female Crl:CD(SD) rats; experiment: Dose range-finding developmental toxicity study; format: in vivo, rat; settings: 125, 250, 500, 1000 mg/kg/day oral gavage, gestation Days 6-20
[11] = food ad-mix, male and female rats, highest dose tested

For `Cc1nc2cccc(OCC(C)(C)C(=O)NC(C)C)c2c(N)c1C(=O)O` [S9632, 4-amino-5-(3-(isopropylamino)-2,2-dimethyl-3-oxopropoxy)-2-methylquinoline-3-carboxylic acid], the half-life ([1]; both, Sprague-Dawley [Crl:CD(SD)], iv, 1 mg/kg, apparent plasma half-life (t1/2), range, iv, male and female) was 11.4 to 16.2 min, the half-life ([1]; both, Sprague-Dawley [Crl:CD(SD)], po, plasma elimination half-life (t1/2), range, oral administration) was 42.6 to 83.4 min and the half-life ([1]; both, Sprague-Dawley, iv, 1 mg/kg, t1/2, intravenous) was under 16.2 min. The bioavailability ([1]; both, Sprague-Dawley, po) was 0.53 to 1.19%, the half-life ([1]; both, Sprague-Dawley, po, t1/2, oral administration) was under 83.4 min and the bioavailability ([1]; female, Sprague-Dawley [Crl:CD(SD)], po, 100 mg/kg) was 0.83%. For the same molecule, the clearance ([1]; female, Sprague-Dawley, iv, 1 mg/kg) was 42.5 mL/min/kg, the Tmax ([1]; female, Sprague-Dawley, iv, 1 mg/kg, iv 1.0 mg/kg, Day 1, F) was 1.8 min and the half-life ([1]; female, Sprague-Dawley, iv, 1 mg/kg, t1/2, iv 1.0 mg/kg, Day 1, F) was 16.2 min. The bioavailability ([1]; female, Sprague-Dawley, po, 10 mg/kg) was 1.19%, the bioavailability ([1]; female, Sprague-Dawley, po, 30 mg/kg) was 0.77% and the AUC0-last/dose ([1]; iv 1.0 mg/kg, Day 1, F) was 411.9 ng·h/mL/mg/kg. For the same molecule, the AUC0-last/dose ([1]; iv 1.0 mg/kg, Day 1, M) was 330.6 ng·h/mL/mg/kg, the “Mean plasma clearance as % of hepatic blood flow” value ([1]; iv, females) was 77.3% and the “Mean plasma clearance as % of hepatic blood flow” value ([1]; iv, males) was 93.6%. For the same molecule, the clearance ([1]; male, Sprague-Dawley, iv, 1 mg/kg) was 51.5 mL/min/kg, the Tmax ([1]; male, Sprague-Dawley, iv, 1 mg/kg, iv 1.0 mg/kg, Day 1, M) was 1.8 min and the half-life ([1]; male, Sprague-Dawley, iv, 1 mg/kg, t1/2, iv 1.0 mg/kg, Day 1, M) was 11.4 min. The bioavailability ([1]; male, Sprague-Dawley, po, 10 mg/kg) was 0.54%, the bioavailability ([1]; male, Sprague-Dawley, po, 30 mg/kg) was 0.92% and the bioavailability ([1]; male, Sprague-Dawley, po, 100 mg/kg) was 0.53%. The AUC0-last/dose ([1]; oral gavage 10 mg/kg, Day 1, F) was 4.92 ng·h/mL/mg/kg, the AUC0-last/dose ([1]; oral gavage 10 mg/kg, Day 1, M) was 1.79 ng·h/mL/mg/kg and the AUC0-last/dose ([1]; oral gavage 10 mg/kg, Day 7, F) was 5.89 ng·h/mL/mg/kg. It also gave an AUC0-last/dose ([1]; oral gavage 10 mg/kg, Day 7, M) of 4.81 ng·h/mL/mg/kg, an AUC0-last/dose ([1]; oral gavage 30 mg/kg, Day 1, F) of 3.17 ng·h/mL/mg/kg and an AUC0-last/dose ([1]; oral gavage 30 mg/kg, Day 1, M) of 3.03 ng·h/mL/mg/kg. For the same molecule, the AUC0-last/dose ([1]; oral gavage 30 mg/kg, Day 7, F) was 3.56 ng·h/mL/mg/kg, the AUC0-last/dose ([1]; oral gavage 30 mg/kg, Day 7, M) was 2.87 ng·h/mL/mg/kg and the AUC0-last/dose ([1]; oral gavage 100 mg/kg, Day 1, F) was 3.41 ng·h/mL/mg/kg. It also gave an AUC0-last/dose ([1]; oral gavage 100 mg/kg, Day 1, M) of 1.76 ng·h/mL/mg/kg, an AUC0-last/dose ([1]; oral gavage 100 mg/kg, Day 7, F) of 2.79 ng·h/mL/mg/kg and an AUC0-last/dose ([1]; oral gavage 100 mg/kg, Day 7, M) of 1.85 ng·h/mL/mg/kg. The Accumulation in plasma ([1]; repeated oral dosing for 7 consecutive days) was “No significant accumulation”, the “Oxidative metabolites (M + 16) in fecal samples” value [2] was “not detectable” and the “Oxidative metabolites (M + 16) in urine” value [2] was “trace amounts”. The “Metabolism (Phase I biotransformations)” value ([3]; 10 µM, 60 min, 37 °C, NADPH) was “not metabolized; also recorded: No Phase I biotransformations”, the “Level above which no metabolism was observed” value ([3]; 60 min incubation) was ≤ 0.1 % of the parent drug and the Findings (Sprague-Dawley rats [4]; 10, 30, 100 mg/kg/day food ad-mix) was “No test-article related findings”. The NOEL (Sprague-Dawley rats [4]; [11]) was 100 mg/kg/day, the “Chromosome aberration (in vitro), result” value [5] was “Negative” and the Findings (Sprague-Dawley rats [6]; 30, 60, 100 mg/kg/day food ad-mix) was “No test-article related findings”. It also gave an NOEL (Sprague-Dawley rats [6]; [11]) of 100 mg/kg/day, an AUC(0-t) ([7]; both, 30 mg/kg/day, food ad-mix 30 mg/kg/day, Day 90, Combined) of 341 ng·h/mL and an AUC(0-t) ([7]; both, 100 mg/kg/day, food ad-mix 100 mg/kg/day, Day 7, Combined) of 1040 ng·h/mL. For the same molecule, the AUC(0-t) ([7]; both, 100 mg/kg/day, food ad-mix 100 mg/kg/day, Day 90, Combined) was 1200 ng·h/mL, the AUC(0-t) ([7]; female, 30 mg/kg/day, food ad-mix 30 mg/kg/day, Day 90, Female) was 389 ng·h/mL and the AUC(0-t) ([7]; female, 100 mg/kg/day, food ad-mix 100 mg/kg/day, Day 90, Female) was 1400 ng·h/mL. The AUC0-24/dose ([7]; food ad-mix 30 mg/kg/day, Day 7, Combined) was 5.92 ng·h/mL/mg/kg, the AUC0-24/dose ([7]; food ad-mix 30 mg/kg/day, Day 7, Female) was 3.5 ng·h/mL/mg/kg and the AUC0-24/dose ([7]; food ad-mix 30 mg/kg/day, Day 7, Male) was 8.34 ng·h/mL/mg/kg. The AUC0-24/dose ([7]; food ad-mix 30 mg/kg/day, Day 90, Combined) was 11.4 ng·h/mL/mg/kg, the AUC0-24/dose ([7]; food ad-mix 30 mg/kg/day, Day 90, Female) was 13.0 ng·h/mL/mg/kg and the AUC0-24/dose ([7]; food ad-mix 30 mg/kg/day, Day 90, Male) was 9.75 ng·h/mL/mg/kg. The AUC0-24/dose ([7]; food ad-mix 60 mg/kg/day, Day 7, Combined) was 6.61 ng·h/mL/mg/kg, the AUC0-24/dose ([7]; food ad-mix 60 mg/kg/day, Day 7, Female) was 9.43 ng·h/mL/mg/kg and the AUC0-24/dose ([7]; food ad-mix 60 mg/kg/day, Day 7, Male) was 3.79 ng·h/mL/mg/kg. The AUC0-24/dose ([7]; food ad-mix 60 mg/kg/day, Day 90, Combined) was 13.3 ng·h/mL/mg/kg, the AUC0-24/dose ([7]; food ad-mix 60 mg/kg/day, Day 90, Female) was 9.14 ng·h/mL/mg/kg and the AUC0-24/dose ([7]; food ad-mix 60 mg/kg/day, Day 90, Male) was 17.5 ng·h/mL/mg/kg. For the same molecule, the AUC0-24/dose ([7]; food ad-mix 100 mg/kg/day, Day 7, Combined) was 10.4 ng·h/mL/mg/kg, the AUC0-24/dose ([7]; food ad-mix 100 mg/kg/day, Day 7, Female) was 11.7 ng·h/mL/mg/kg and the AUC0-24/dose ([7]; food ad-mix 100 mg/kg/day, Day 7, Male) was 9.15 ng·h/mL/mg/kg. For the same molecule, the AUC0-24/dose ([7]; food ad-mix 100 mg/kg/day, Day 90, Combined) was 12.0 ng·h/mL/mg/kg, the AUC0-24/dose ([7]; food ad-mix 100 mg/kg/day, Day 90, Female) was 14.0 ng·h/mL/mg/kg and the AUC0-24/dose ([7]; food ad-mix 100 mg/kg/day, Day 90, Male) was 10.0 ng·h/mL/mg/kg. The AUC(0-t) ([7]; male, 30 mg/kg/day, food ad-mix 30 mg/kg/day, Day 90, Male) was 293 ng·h/mL, the AUC(0-t) ([7]; male, 100 mg/kg/day, food ad-mix 100 mg/kg/day, Day 90, Male) was 1000 ng·h/mL and the “Metabolism (Phase I biotransformations)” value ([8]; 10 µM, 60 min, 37 °C, NADPH) was “not metabolized; also recorded: No Phase I biotransformations”. For the same molecule, the “Level above which no metabolism was observed” value ([8]; 60 min incubation) was ≤ 0.1 % of the parent drug, the “NOAEL (90-day) relative to estimated dietary exposure” value [9] was 2500 times and the Findings [10] was “No maternal toxicity or effects on intrauterine growth and survival up to 1000 mg/kg/day”.
